Measured values taken from ChEMBL document CHEMBL1275441, “Effect of impaired renal function on the pharmacokinetics of tomopenem (RO4908463/CS-023), a novel carbapenem” (Antimicrob Agents Chemother, 2008).

Legend:
Homo sapiens [1] = assay: Drug metabolism in human with creatinine clearance of 50-79 ml/min assessed as RO4957463 AUC (infinity) at 1500 mg, iv administered as single dose measured after 60 mins; assay type: ADME, organism-based; set-up: dose 1500 mg, time infinity, route intravenous; conditions: in vivo, 1 h
How it was run: (§1)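 Single 1,500 mg i.v. infusion over 60 min, eight subjects per renal-function group (creatinine clearance by Cockcroft-Gault at screening). Blood was sampled predose and at 1–48 h, and the plasma was stabilized 1:1 with 0.5 M MOPS pH 6.0, kept from light and frozen at −70°C. Parent and metabolite were measured by a validated bioanalytical method. Noncompartmental analysis: t1/2 = ln2/λz from ≥3 terminal points, Cmax/Tmax from raw data, ratio = AUC∞ metabolite/parent.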

Homo sapiens [2] = assay: Drug metabolism in human with creatinine clearance of 30-49 ml/min assessed as RO4957463 AUC (infinity) at 1500 mg, iv administered as single dose measured after 60 mins; assay type: ADME, organism-based; set-up: dose 1500 mg, route intravenous, time infinity; conditions: in vivo, 1 h; how it was run: as §1
Homo sapiens [3] = assay: Ratio of RO4957463 AUC (infinity) to compound AUC (infinity) in human with creatinine clearance of 50-79 ml/min at 1500 mg, iv administered as single dose measured after 60 mins; assay type: ADME, organism-based; conditions: in vivo, 1 h; how it was run: as §1
Homo sapiens [4] = assay: Ratio of RO4957463 AUC (infinity) to compound AUC (infinity)) in human with creatinine clearance of =< 30 ml/min at 1500 mg, iv administered as single dose measured after 60 mins; assay type: ADME, organism-based; conditions: in vivo, 1 h; how it was run: as §1
[5] = Renal clearance in human with creatinine clearance of => 80 ml/min at 1500 mg, iv administered as single dose after 24 hrs; assay type: ADME, organism-based, Kidney; conditions: in vivo, read-out: CL_renal (converted)
How it was run: (§2)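 Single 1,500 mg i.v. infusion over 60 min, with 8 subjects per renal-function group (CL_CR by Cockcroft-Gault at screening). Urine was collected at 0–6, 6–12 and 12–24 h, volume and pH recorded, and aliquots mixed 1:1 with 0.5 M MOPS. Samples were frozen at −70°C, protected from light, and assayed by a validated method. CL_R = A_e24/AUC₂₄.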

[6] = Renal clearance in human with creatinine clearance of 50-79 ml/min at 1500 mg, iv administered as single dose after 24 hrs; assay type: ADME, organism-based, Kidney; conditions: in vivo, read-out: CL_renal (converted); how it was run: as §2
[7] = Renal clearance in human with creatinine clearance of 30-49 ml/min at 1500 mg, iv administered as single dose after 24 hrs; assay type: ADME, organism-based, Kidney; conditions: in vivo, read-out: CL_renal (converted)
How it was run: (§3)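 After a single 1,500 mg i.v. infusion over 60 min, urine was collected 0–6, 6–12 and 12–24 h post-dose, with volume and pH recorded. Aliquots were mixed 1:1 with 0.5 M MOPS, protected from light and frozen at −70°C. Parent and metabolite were assayed by a validated method. CLR = Ae24/plasma AUC24. n = 8 per group, mean ± SD.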

Homo sapiens [8] = assay: Drug excretion in human with creatinine clearance of 50-79 ml/min at 1500 mg, iv administered as single dose after 24 hrs; assay type: ADME, organism-based; conditions: in vivo; how it was run: as §3
Homo sapiens [9] = assay: Drug excretion in human with creatinine clearance of =< 30 ml/min at 1500 mg, iv administered as single dose after 24 hrs; assay type: ADME, organism-based; conditions: in vivo; how it was run: as §3
[10] = Dose normalized excretion in human with creatinine clearance of 50-79 ml/min at 1500 mg, iv administered as single dose after 24 hrs; assay type: ADME, organism-based; conditions: in vivo, read-out: Activity; how it was run: as §3
[11] = Dose normalized excretion in human with creatinine clearance of 30-49 ml/min at 1500 mg, iv administered as single dose after 24 hrs; assay type: ADME, organism-based; conditions: in vivo, read-out: Activity; how it was run: as §3
[12] = Volume of distribution in healthy human at 700 mg, iv administered as single dose; assay type: ADME, organism-based; conditions: in vivo
[13] = Cmax in human with creatinine clearance of 50-79 ml/min at 1500 mg, iv administered as single dose measured after 60 mins; assay type: ADME, organism-based; set-up: dose 1500 mg, route intravenous; conditions: in vivo; how it was run: as §1
[14] = Cmax in human with creatinine clearance of => 80 ml/min at 1500 mg, iv administered as single dose measured after 60 mins; assay type: ADME, organism-based; set-up: dose 1500 mg, route intravenous; conditions: in vivo; how it was run: as §1
[15] = Cmax in human with creatinine clearance of 30-49 ml/min at 1500 mg, iv administered as single dose measured after 60 mins; assay type: ADME, organism-based; set-up: dose 1500 mg, route intravenous; conditions: in vivo; how it was run: as §1
[16] = Cmax in human with creatinine clearance of =< 30 ml/min at 1500 mg, iv administered as single dose measured after 60 mins; assay type: ADME, organism-based; set-up: dose 1500 mg, route intravenous; conditions: in vivo; how it was run: as §1
[17] = Tmax in human with creatinine clearance of 30-49 ml/min at 1500 mg, iv administered as single dose; assay type: ADME, organism-based; conditions: in vivo
How it was run: (§4)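 Eight subjects per CL_CR group (Cockcroft-Gault) received 1,500 mg i.v. over 60 min. Plasma was sampled predose and from 1 to 48 h, mixed with equal-volume 0.5 M MOPS pH 6.0, frozen at −70°C light-protected, and assayed by a validated method. Parameters were derived noncompartmentally from actual times, with T_max taken from raw data as a median and CL/V_ss as means ± SD.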

[18] = Apparent half-life in human with creatinine clearance of 30-49 ml/min at 1500 mg, iv administered as single dose; assay type: ADME, organism-based; conditions: in vivo; how it was run: as §1
[19] = Apparent half-life in human with creatinine clearance of =< 30 ml/min at 1500 mg, iv administered as single dose; assay type: ADME, organism-based; conditions: in vivo; how it was run: as §1
[20] = AUC (infinity) in human with creatinine clearance of => 80 ml/min at 1500 mg, iv administered as single dose measured after 60 mins; assay type: ADME, organism-based; set-up: dose 1500 mg, time infinity, route intravenous; conditions: plasma; how it was run: as §1
[21] = AUC (infinity) in human with creatinine clearance of 50-79 ml/min at 1500 mg, iv administered as single dose measured after 60 mins; assay type: ADME, organism-based; set-up: dose 1500 mg, route intravenous, time infinity; conditions: plasma; how it was run: as §1
[22] = AUC (infinity) in human with creatinine clearance of =< 30 ml/min at 1500 mg, iv administered as single dose measured after 60 mins; assay type: ADME, organism-based; set-up: dose 1500 mg, time infinity, route intravenous; conditions: plasma; how it was run: as §1
[23] = Volume of distribution at steady state in human with creatinine clearance of 50-79 ml/min at 1500 mg, iv administered as single dose measured after 60 mins; assay type: ADME, organism-based; conditions: in vivo, read-out: Vdss; how it was run: as §4
[24] = Total clearance in human with creatinine clearance of => 80 ml/min at 1500 mg, iv administered as single dose measured after 60 mins; assay type: ADME, organism-based; conditions: in vivo; how it was run: as §4
[25] = Total clearance in human with creatinine clearance of 30-49 ml/min at 1500 mg, iv administered as single dose measured after 60 mins; assay type: ADME, organism-based; conditions: in vivo; how it was run: as §4
Homo sapiens [26] = assay: Drug metabolism in human with creatinine clearance of 50-79 ml/min assessed as RO4957463 Cmax at 1500 mg, iv administered as single dose measured after 60 mins; assay type: ADME, organism-based; set-up: dose 1500 mg, route intravenous; conditions: in vivo, 1 h; how it was run: as §1
Homo sapiens [27] = assay: Drug metabolism in human with creatinine clearance of =< 30 ml/min assessed as RO4957463 Cmax at 1500 mg, iv administered as single dose measured after 60 mins; assay type: ADME, organism-based; set-up: dose 1500 mg, route intravenous; conditions: in vivo, 1 h; how it was run: as §1
Homo sapiens [28] = assay: Drug metabolism in human with creatinine clearance of 30-49 ml/min assessed as RO4957463 Tmax at 1500 mg, iv administered as single dose; assay type: ADME, organism-based; conditions: in vivo; how it was run: as §1
Homo sapiens [29] = assay: Drug metabolism in human with creatinine clearance of =< 30 ml/min assessed as RO4957463 Tmax at 1500 mg, iv administered as single dose; assay type: ADME, organism-based; conditions: in vivo; how it was run: as §1
Homo sapiens [30] = assay: Drug metabolism in human with creatinine clearance of => 80 ml/min assessed as RO4957463 apparent half life at 1500 mg, iv administered as single dose; assay type: ADME, organism-based; conditions: in vivo; how it was run: as §1
Homo sapiens [31] = assay: Drug metabolism in human with creatinine clearance of 30-49 ml/min assessed as RO4957463 apparent half life at 1500 mg, iv administered as single dose; assay type: ADME, organism-based; conditions: in vivo; how it was run: as §1

In the case of `C[C@@H](O)[C@H]1C(=O)N2C(C(=O)O)=C(S[C@H]3C[C@@H](C(=O)N4CC[C@H](NC(=O)CNC(=N)N)C4)N(C)C3)[C@H](C)[C@H]12` [TOMOPENEM], the AUC (Homo sapiens [1]) is reported as 37.3 µg·h/mL, the AUC (Homo sapiens [2]) is reported as 115 µg·h/mL and the Ratio (Homo sapiens [3]) is reported as 0.12. For the same molecule, the Ratio (Homo sapiens [4]) was 0.49, the CL renal at 24 h [5] was 77.2 mL/min and the CL renal at 24 h [6] was 61.3 mL/min. For the same molecule, the CL renal at 24 h [7] was 33 mL/min, the Activity (Homo sapiens [8]) was 1090 mg and the Activity (Homo sapiens [9]) was 618 mg. The dose excreted at 24 h [10] was 72.6%, the dose excreted at 24 h [11] was 62.6% and the Vd [12] was 17 L. The Cmax [13] was 106 µg/mL, the Cmax [14] was 81.4 µg/mL and the Cmax [15] was 100 µg/mL. The Cmax [16] was 116 µg/mL, the Tmax [17] was 1 h and the half-life [18] was 4.59 h. The half-life [19] was 7.94 h, the AUC(0-inf) [20] was 191 µg·h/mL and the AUC(0-inf) [21] was 304 µg·h/mL. For the same molecule, the AUC(0-inf) [22] was 1040 µg·h/mL, the Vd [23] was 16.2 L and the clearance [24] was 135 mL/min. It also gave a clearance [25] of 51 mL/min, a Cmax (Homo sapiens [26]) of 4.31 µg/mL and a Cmax (Homo sapiens [27]) of 9.63 µg/mL. The Tmax (Homo sapiens [28]) was 5 h, the Tmax (Homo sapiens [29]) was 13.5 h and the t1/2 (Homo sapiens [30]) was 2.98 h. For the same molecule, the t1/2 (Homo sapiens [31]) was 8.32 h.
